ChEMBL document CHEMBL5532695, “4-Trifluoromethyl bithiazoles as broad-spectrum antimicrobial agents for virus-related bacterial infections or co-infections” (RSC Med Chem, 2024)

System: Staphylococcus aureus
Test: Bactericidal activity against methicillin-resistant Staphylococcus aureus ATCC 43300 assessed as reduction in microbial growth measured after 18 hrs by CLSI based broth microdilution method
Format: functional
Conditions: not given
With `CC(C)(C)C(=O)Nc1nc(C(F)(F)F)c(-c2csc(Nc3cccc(C(F)(F)F)c3)n2)s1` the MBC was 32 µg/mL.

System: not listed separately
Test: Cytotoxicity against african green monkey Vero E6 cells assessed as reduction in cell viability by MTT assay
Format: toxicity, cell-based
Conditions: chlorocebus sabaeus, Vero E6 cells (Vero C1008)
Outline: (§1)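 MTT viability on HeLa or VeroE6 cells, run in parallel with the antiviral assays. CC50 from variable-slope sigmoidal dose–response regression.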
For `CC(C)(C)C(=O)Nc1nc(C(F)(F)F)c(-c2csc(Nc3cccc(C(F)(F)F)c3)n2)s1`, the CC50 was greater than 50 µM.

System: enterovirus D68
Test: microbe, parasite or virus in culture
Conditions: Enterovirus D, HeLa, 48 h
In the case of `CC(C)(C)C(=O)Nc1nc(C(F)(F)F)c(-c2csc(Nc3cccc(C(F)(F)F)c3)n2)s1`, the IC50 is reported as 8.37 µM.

System: Streptococcus pyogenes
Test: Antibacterial activity against Streptococcus pyogenes ATCC 12344 assessed as reduction in microbial growth measured after 18 hrs by CLSI based broth microdilution method
Format: functional
Conditions: not given
Outline: (§2)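 MIC by CLSI broth microdilution in Mueller–Hinton medium, triplicate. Inoculum 5 × 10^4 CFU per well. Compounds taken up in DMSO (50 mg mL−1 stock) and diluted in medium. Read after 18 h at 35 ± 2 °C.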
Molecule `CC(C)(C)C(=O)Nc1nc(C(F)(F)F)c(-c2csc(Nc3cccc(C(F)(F)F)c3)n2)s1` has an MIC of 4 µg/mL.

System: Acinetobacter baumannii
Test: Synergistic antibacterial activity against Acinetobacter baumannii ATCC 17978 incubated for 18 to 24 hrs in presence of colistin by broth microdilution method
Format: functional
Conditions: time 18-24 hrs
Molecule `CC(C)(C)C(=O)Nc1nc(C(F)(F)F)c(-c2csc(Nc3cccc(C(F)(F)F)c3)n2)s1` has an MAC of 4 µg/mL.

System: Staphylococcus epidermidis
Test: Antibacterial activity against linezolid-resistant Staphylococcus epidermidis SI-1266 assessed as reduction in microbial growth measured after 18 hrs by CLSI based broth microdilution method
Format: functional
Conditions: not given
Outline: (§3)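 Gram-positive clinical isolates; compounds dissolved in DMSO (50 mg mL−1 stock) and diluted in medium; MIC by CLSI broth microdilution in Mueller–Hinton medium, inoculum 5 × 10^4 CFU per well, read after 18 h at 35 ± 2 °C; triplicate.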
For `CC(C)(C)C(=O)Nc1nc(C(F)(F)F)c(-c2csc(Nc3cccc(C(F)(F)F)c3)n2)s1`, the MIC was 16 µg/mL.

System: Klebsiella pneumoniae
Test: Synergistic antibacterial activity against Klebsiella pneumoniae ATCC 13833 incubated for 18 to 24 hrs in presence of colistin by broth microdilution method
Format: functional
Conditions: time 18-24 hrs
Molecule `CC(C)(C)C(=O)Nc1nc(C(F)(F)F)c(-c2csc(Nc3cccc(C(F)(F)F)c3)n2)s1` has an MAC of 4 µg/mL.

System: Acinetobacter baumannii
Test: Synergistic antibacterial activity against colistin/carbapenem resistant MDR Acinetobacter baumannii N50 incubated for 18 to 24 hrs in presence of colistin by broth microdilution method
Format: functional
Conditions: time 18-24 hrs
Outline: (§4)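 Minimum antibacterial concentration (MAC) by broth microdilution in Mueller–Hinton medium with a fixed subinhibitory colistin concentration of 2 μg mL−1 against colistin-resistant Gram-negative clinical isolates; inoculum 5 × 10^4 CFU per well, 35 ± 2 °C; triplicate.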
With `CC(C)(C)C(=O)Nc1nc(C(F)(F)F)c(-c2csc(Nc3cccc(C(F)(F)F)c3)n2)s1` the MAC was 0.03 µg/mL.

System: Enterococcus faecium
Test: Antibacterial activity against Vancomycin resistant Enterococcus faecium SI-1831 assessed as reduction in microbial growth measured after 18 hrs by CLSI based broth microdilution method
Format: functional
Conditions: not given
Outline: as §3
`CC(C)(C)C(=O)Nc1nc(C(F)(F)F)c(-c2csc(Nc3cccc(C(F)(F)F)c3)n2)s1` showed an MIC of 2 µg/mL.

System: Streptococcus pyogenes
Test: Bactericidal activity against Streptococcus pyogenes ATCC 12344 assessed as reduction in microbial growth measured after 18 hrs by CLSI based broth microdilution method
Format: functional
Conditions: not given
Outline: (§5)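 MBC by CLSI broth microdilution in Mueller–Hinton medium, triplicate. Inoculum 5 × 10^4 CFU per well. Read after 18 h at 35 ± 2 °C.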
Molecule `CC(C)(C)C(=O)Nc1nc(C(F)(F)F)c(-c2csc(Nc3cccc(C(F)(F)F)c3)n2)s1` has an MBC of 4 µg/mL.

System: not listed separately
Test: Cytotoxicity against human HeLa cells assessed as reduction in cell viability by MTT assay
Format: toxicity, cell-based
Conditions: not given
Outline: as §1
For `CC(C)(C)C(=O)Nc1nc(C(F)(F)F)c(-c2csc(Nc3cccc(C(F)(F)F)c3)n2)s1`, the CC50 was 46 µM.

System: Escherichia coli
Test: Synergistic antibacterial activity against Escherichia coli CCUGT incubated for 18 to 24 hrs in presence of colistin by broth microdilution method
Format: functional
Conditions: time 18-24 hrs
In the case of `CC(C)(C)C(=O)Nc1nc(C(F)(F)F)c(-c2csc(Nc3cccc(C(F)(F)F)c3)n2)s1`, the MAC is reported as 4 µg/mL.

System: Escherichia coli
Test: Synergistic antibacterial activity against colistin resistant mcr-positive Escherichia coli SI-63 incubated for 18 to 24 hrs in presence of colistin by broth microdilution method
Format: functional
Conditions: time 18-24 hrs
Outline: as §4
Work on `CC(C)(C)C(=O)Nc1nc(C(F)(F)F)c(-c2csc(Nc3cccc(C(F)(F)F)c3)n2)s1` yielded an MAC of 0.5 µg/mL.

System: Staphylococcus aureus
Test: Antibacterial activity against methicillin-resistant Staphylococcus aureus ATCC 43300 assessed as reduction in microbial growth measured after 18 hrs by CLSI based broth microdilution method
Format: functional
Conditions: not given
Outline: as §3
With `CC(C)(C)C(=O)Nc1nc(C(F)(F)F)c(-c2csc(Nc3cccc(C(F)(F)F)c3)n2)s1` the MIC was 4 µg/mL.

System: Enterococcus faecalis
Test: Bactericidal activity against Enterococcus faecalis ATCC 29212 assessed as reduction in microbial growth measured after 18 hrs by CLSI based broth microdilution method
Format: functional
Conditions: not given
Outline: as §5
Work on `CC(C)(C)C(=O)Nc1nc(C(F)(F)F)c(-c2csc(Nc3cccc(C(F)(F)F)c3)n2)s1` yielded an MBC greater than 32 µg/mL.

System: Enterococcus faecalis
Test: Antibacterial activity against Enterococcus faecalis ATCC 29212 assessed as reduction in microbial growth measured after 18 hrs by CLSI based broth microdilution method
Format: functional
Conditions: not given
Outline: as §2
For `CC(C)(C)C(=O)Nc1nc(C(F)(F)F)c(-c2csc(Nc3cccc(C(F)(F)F)c3)n2)s1`, the MIC was 8 µg/mL.

System: Staphylococcus epidermidis
Test: Bactericidal activity against linezolid-resistant Staphylococcus epidermidis SI-1266 assessed as reduction in microbial growth measured after 18 hrs by CLSI based broth microdilution method
Format: functional
Conditions: not given
For `CC(C)(C)C(=O)Nc1nc(C(F)(F)F)c(-c2csc(Nc3cccc(C(F)(F)F)c3)n2)s1`, the MBC was greater than 64 µg/mL.

System: rhinovirus A16
Test: microbe, parasite or virus in culture
Conditions: Rhinovirus A, HeLa, 48 h
In the case of `CC(C)(C)C(=O)Nc1nc(C(F)(F)F)c(-c2csc(Nc3cccc(C(F)(F)F)c3)n2)s1`, the IC50 is reported as 1.82 µM.

System: Staphylococcus haemolyticus
Test: Antibacterial activity against oxacillin-resistant Staphylococcus haemolyticus SI-6/2011 assessed as reduction in microbial growth measured after 18 hrs by CLSI based broth microdilution method
Format: functional
Conditions: not given
Outline: as §3
With `CC(C)(C)C(=O)Nc1nc(C(F)(F)F)c(-c2csc(Nc3cccc(C(F)(F)F)c3)n2)s1` the MIC was greater than 64 µg/mL.

Biological target: Phosphatidylinositol 4-kinase beta (Homo sapiens, UniProt Q9UBF8)
Sequence (Q9UBF8 whole entry): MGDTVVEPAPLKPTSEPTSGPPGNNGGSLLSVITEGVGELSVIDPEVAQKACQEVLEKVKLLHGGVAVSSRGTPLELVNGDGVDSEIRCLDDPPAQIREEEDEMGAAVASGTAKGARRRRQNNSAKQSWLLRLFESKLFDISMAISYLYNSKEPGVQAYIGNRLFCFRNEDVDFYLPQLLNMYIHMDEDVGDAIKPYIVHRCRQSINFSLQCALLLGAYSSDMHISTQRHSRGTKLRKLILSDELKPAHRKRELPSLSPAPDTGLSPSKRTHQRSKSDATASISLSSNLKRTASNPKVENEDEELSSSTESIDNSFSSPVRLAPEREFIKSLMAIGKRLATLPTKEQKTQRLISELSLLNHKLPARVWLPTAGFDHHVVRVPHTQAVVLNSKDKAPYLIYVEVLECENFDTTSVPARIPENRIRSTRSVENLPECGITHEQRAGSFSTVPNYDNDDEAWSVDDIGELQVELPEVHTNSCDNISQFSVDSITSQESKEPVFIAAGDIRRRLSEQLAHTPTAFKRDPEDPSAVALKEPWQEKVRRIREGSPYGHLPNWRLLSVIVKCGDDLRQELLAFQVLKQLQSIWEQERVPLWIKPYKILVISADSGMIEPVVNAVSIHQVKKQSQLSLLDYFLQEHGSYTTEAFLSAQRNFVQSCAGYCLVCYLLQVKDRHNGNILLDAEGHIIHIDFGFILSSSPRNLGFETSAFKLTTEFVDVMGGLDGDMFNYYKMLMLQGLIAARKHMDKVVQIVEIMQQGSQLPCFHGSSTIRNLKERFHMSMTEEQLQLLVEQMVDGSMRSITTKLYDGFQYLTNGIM
Test: Inhibition of recombinant full length his tagged PI4KB (unknown origin) incubated for 10 mins in presence of ATP by ADP-glo kinase assay
Conditions: read-out: IC50
With `CC(C)(C)C(=O)Nc1nc(C(F)(F)F)c(-c2csc(Nc3cccc(C(F)(F)F)c3)n2)s1` the IC50 was greater than 50 µM.

System: Staphylococcus warneri
Test: Bactericidal activity against oxacillin-resistant Staphylococcus warneri SI-5/2011 assessed as reduction in microbial growth measured after 18 hrs by CLSI based broth microdilution method
Format: functional
Conditions: not given
Work on `CC(C)(C)C(=O)Nc1nc(C(F)(F)F)c(-c2csc(Nc3cccc(C(F)(F)F)c3)n2)s1` yielded an MBC of 64 µg/mL.

System: Staphylococcus warneri
Test: Antibacterial activity against oxacillin-resistant Staphylococcus warneri SI-5/2011 assessed as reduction in microbial growth measured after 18 hrs by CLSI based broth microdilution method
Format: functional
Conditions: not given
Outline: as §3
`CC(C)(C)C(=O)Nc1nc(C(F)(F)F)c(-c2csc(Nc3cccc(C(F)(F)F)c3)n2)s1` showed an MIC of 4 µg/mL.

System: Staphylococcus aureus
Test: Bactericidal activity against Staphylococcus aureus ATCC 25923 assessed as reduction in microbial growth measured after 18 hrs by CLSI based broth microdilution method
Format: functional
Conditions: not given
Outline: as §5
In the case of `CC(C)(C)C(=O)Nc1nc(C(F)(F)F)c(-c2csc(Nc3cccc(C(F)(F)F)c3)n2)s1`, the MBC is reported as 32 µg/mL.

System: Enterococcus faecium
Test: Bactericidal activity against Vancomycin resistant Enterococcus faecium SI-3856B assessed as reduction in microbial growth measured after 18 hrs by CLSI based broth microdilution method
Format: functional
Conditions: not given
For `CC(C)(C)C(=O)Nc1nc(C(F)(F)F)c(-c2csc(Nc3cccc(C(F)(F)F)c3)n2)s1`, the MBC was greater than 64 µg/mL.

System: Staphylococcus aureus
Test: Antibacterial activity against Staphylococcus aureus ATCC 25923 assessed as reduction in microbial growth measured after 18 hrs by CLSI based broth microdilution method
Format: functional
Conditions: not given
Outline: as §2
Work on `CC(C)(C)C(=O)Nc1nc(C(F)(F)F)c(-c2csc(Nc3cccc(C(F)(F)F)c3)n2)s1` yielded an MIC of 8 µg/mL.

System: Bacillus subtilis
Test: Bactericidal activity against Bacillus subtilis ATCC 6633 assessed as reduction in microbial growth measured after 18 hrs by CLSI based broth microdilution method
Format: functional
Conditions: not given
Outline: as §5
Molecule `CC(C)(C)C(=O)Nc1nc(C(F)(F)F)c(-c2csc(Nc3cccc(C(F)(F)F)c3)n2)s1` has an MBC of 8 µg/mL.

System: Zika virus
Test: microbe, parasite or virus in culture
Conditions: Vero C1008, 72 h
In the case of `CC(C)(C)C(=O)Nc1nc(C(F)(F)F)c(-c2csc(Nc3cccc(C(F)(F)F)c3)n2)s1`, the IC50 is reported as 11.5 µM.

System: Enterococcus faecium
Test: Antibacterial activity against Vancomycin/teicoplanin resistant Enterococcus faecium SI-759 assessed as reduction in microbial growth measured after 18 hrs by CLSI based broth microdilution method
Format: functional
Conditions: not given
Outline: as §3
`CC(C)(C)C(=O)Nc1nc(C(F)(F)F)c(-c2csc(Nc3cccc(C(F)(F)F)c3)n2)s1` gave an MIC of 2 µg/mL.

System: Enterococcus faecium
Test: Antibacterial activity against Vancomycin resistant Enterococcus faecium SI-3856B assessed as reduction in microbial growth measured after 18 hrs by CLSI based broth microdilution method
Format: functional
Conditions: not given
Outline: as §3
Work on `CC(C)(C)C(=O)Nc1nc(C(F)(F)F)c(-c2csc(Nc3cccc(C(F)(F)F)c3)n2)s1` yielded an MIC of 4 µg/mL.

System: Enterococcus faecium
Test: Bactericidal activity against Vancomycin/teicoplanin resistant Enterococcus faecium SI-759 assessed as reduction in microbial growth measured after 18 hrs by CLSI based broth microdilution method
Format: functional
Conditions: not given
Work on `CC(C)(C)C(=O)Nc1nc(C(F)(F)F)c(-c2csc(Nc3cccc(C(F)(F)F)c3)n2)s1` yielded an MBC of 4 µg/mL.

System: Bacillus subtilis
Test: Antibacterial activity against Bacillus subtilis ATCC 6633 assessed as reduction in microbial growth measured after 18 hrs by CLSI based broth microdilution method
Format: functional
Conditions: not given
Outline: as §2
`CC(C)(C)C(=O)Nc1nc(C(F)(F)F)c(-c2csc(Nc3cccc(C(F)(F)F)c3)n2)s1` showed an MIC of 4 µg/mL.

System: Enterococcus faecium
Test: Bactericidal activity against Vancomycin resistant Enterococcus faecium SI-1831 assessed as reduction in microbial growth measured after 18 hrs by CLSI based broth microdilution method
Format: functional
Conditions: not given
`CC(C)(C)C(=O)Nc1nc(C(F)(F)F)c(-c2csc(Nc3cccc(C(F)(F)F)c3)n2)s1` showed an MBC greater than 64 µg/mL.

System: Pseudomonas aeruginosa
Test: Synergistic antibacterial activity against Pseudomonas aeruginosa ATCC 27853 incubated for 18 to 24 hrs in presence of colistin by broth microdilution method
Format: functional
Conditions: time 18-24 hrs
`CC(C)(C)C(=O)Nc1nc(C(F)(F)F)c(-c2csc(Nc3cccc(C(F)(F)F)c3)n2)s1` gave an MAC greater than 64 µg/mL.

System: Pseudomonas aeruginosa
Test: Synergistic antibacterial activity against colistin resistant MDR Pseudomonas aeruginosa SI-270 incubated for 18 to 24 hrs in presence of colistin by broth microdilution method
Format: functional
Conditions: time 18-24 hrs
Outline: as §4
For `CC(C)(C)C(=O)Nc1nc(C(F)(F)F)c(-c2csc(Nc3cccc(C(F)(F)F)c3)n2)s1`, the MAC was 2 µg/mL.
